Test results reported in ChEMBL document CHEMBL1148687, “Identification of a novel 4-aminomethylpiperidine class of M3 muscarinic receptor antagonists and structural insight into their M3 selectivity” (J Med Chem, 2006).

Assays:
[1] = biological target: T1, Muscarinic acetylcholine receptor M3 (Homo sapiens, UniProt P20309); test: Inhibition of [3H]NMS binding to human cloned M3 receptor expressed in CHO cells; assay type: cell-based
How it was run: (§1)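 Competition against specific [3H]-NMS binding on membranes of CHO cells expressing cloned human receptor subtypes. Assay buffer 50 mM Tris-HCl, 10 mM MgCl2, 1 mM EDTA, pH 7.4, highest final concentration 10 µM.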
Target sequence in this assay (P20309 whole entry): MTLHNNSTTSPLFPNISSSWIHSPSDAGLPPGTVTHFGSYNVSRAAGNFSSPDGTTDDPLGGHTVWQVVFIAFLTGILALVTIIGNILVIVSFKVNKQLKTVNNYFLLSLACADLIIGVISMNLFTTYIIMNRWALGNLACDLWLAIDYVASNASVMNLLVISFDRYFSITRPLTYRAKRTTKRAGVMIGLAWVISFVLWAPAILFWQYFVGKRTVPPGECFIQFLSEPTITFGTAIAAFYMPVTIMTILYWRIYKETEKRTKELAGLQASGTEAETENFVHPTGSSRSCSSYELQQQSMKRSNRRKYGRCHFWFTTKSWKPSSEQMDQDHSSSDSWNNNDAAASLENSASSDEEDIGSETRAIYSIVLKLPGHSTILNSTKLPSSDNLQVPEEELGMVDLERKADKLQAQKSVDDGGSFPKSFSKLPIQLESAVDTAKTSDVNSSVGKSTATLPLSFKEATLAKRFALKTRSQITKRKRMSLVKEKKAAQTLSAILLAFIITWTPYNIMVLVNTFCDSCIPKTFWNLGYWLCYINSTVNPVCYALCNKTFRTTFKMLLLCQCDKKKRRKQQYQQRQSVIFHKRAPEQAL

[2] = biological target: T2, Muscarinic acetylcholine receptor M1 (Homo sapiens, UniProt P11229); test: Inhibition of [3H]NMS binding to human cloned M1 receptor expressed in CHO cells; assay type: cell-based; how it was run: as §1
T2 sequence (P11229 whole entry): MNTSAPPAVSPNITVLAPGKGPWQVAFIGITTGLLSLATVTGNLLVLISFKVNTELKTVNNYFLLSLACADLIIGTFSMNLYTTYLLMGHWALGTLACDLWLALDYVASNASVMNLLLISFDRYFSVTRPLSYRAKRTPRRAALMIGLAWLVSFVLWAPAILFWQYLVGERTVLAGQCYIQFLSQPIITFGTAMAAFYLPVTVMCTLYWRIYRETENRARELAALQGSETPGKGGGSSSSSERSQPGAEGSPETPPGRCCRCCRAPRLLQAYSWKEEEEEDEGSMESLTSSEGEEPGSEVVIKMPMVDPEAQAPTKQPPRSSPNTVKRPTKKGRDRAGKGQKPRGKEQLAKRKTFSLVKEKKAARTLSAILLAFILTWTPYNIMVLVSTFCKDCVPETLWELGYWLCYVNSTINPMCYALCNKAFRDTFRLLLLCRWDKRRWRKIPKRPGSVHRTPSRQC

[3] = biological target: T3, Muscarinic acetylcholine receptor M4 (Homo sapiens, UniProt P08173); test: Inhibition of [3H]NMS binding to human cloned M4 receptor expressed in CHO cells; assay type: cell-based; how it was run: as §1
T3 sequence (P08173 whole entry): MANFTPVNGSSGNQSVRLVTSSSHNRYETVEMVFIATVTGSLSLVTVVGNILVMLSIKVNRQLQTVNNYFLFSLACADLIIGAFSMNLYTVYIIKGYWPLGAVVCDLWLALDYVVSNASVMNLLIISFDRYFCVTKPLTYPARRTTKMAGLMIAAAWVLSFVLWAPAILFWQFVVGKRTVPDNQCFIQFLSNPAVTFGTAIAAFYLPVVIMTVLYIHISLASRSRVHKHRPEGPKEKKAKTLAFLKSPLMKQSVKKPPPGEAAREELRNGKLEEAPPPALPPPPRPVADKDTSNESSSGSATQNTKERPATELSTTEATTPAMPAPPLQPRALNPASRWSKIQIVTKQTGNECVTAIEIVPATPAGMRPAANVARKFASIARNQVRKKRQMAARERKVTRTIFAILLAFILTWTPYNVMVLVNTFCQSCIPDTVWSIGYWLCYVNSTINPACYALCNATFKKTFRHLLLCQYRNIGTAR

[4] = biological target: T4, Muscarinic acetylcholine receptor M5 (Homo sapiens, UniProt P08912); test: Inhibition of [3H]NMS binding to human cloned M5 receptor expressed in CHO cells; assay type: cell-based; how it was run: as §1
T4 sequence (P08912 whole entry): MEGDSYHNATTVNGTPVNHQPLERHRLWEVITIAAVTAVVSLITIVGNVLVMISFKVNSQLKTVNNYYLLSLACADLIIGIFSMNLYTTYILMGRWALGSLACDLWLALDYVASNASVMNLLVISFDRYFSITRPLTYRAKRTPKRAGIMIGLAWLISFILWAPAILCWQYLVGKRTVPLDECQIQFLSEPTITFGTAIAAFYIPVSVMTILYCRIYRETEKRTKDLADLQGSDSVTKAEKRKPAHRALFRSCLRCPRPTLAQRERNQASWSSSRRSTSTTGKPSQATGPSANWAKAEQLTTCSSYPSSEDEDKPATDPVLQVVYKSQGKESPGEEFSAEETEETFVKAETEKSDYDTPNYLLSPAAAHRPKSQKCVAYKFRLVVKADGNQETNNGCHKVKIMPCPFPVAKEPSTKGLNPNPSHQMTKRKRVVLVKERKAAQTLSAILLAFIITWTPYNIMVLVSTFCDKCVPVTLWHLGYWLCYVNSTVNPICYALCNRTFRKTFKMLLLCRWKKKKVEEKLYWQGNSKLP

[5] = biological target: T1, Muscarinic acetylcholine receptor M3; test: Inhibition of [3H]NMS binding to human cloned M3 receptor expressed in CHO cells at 1 uM; assay type: cell-based
Target sequence in this assay (P20309 whole entry, looked up): as the sequence (P20309 whole entry) above

[6] = biological target: Muscarinic acetylcholine receptor M3 (Rattus norvegicus) (UniProt P08483); test: (§2) Antagonist activity at M3 receptor assessed as inhibition of carbachol-induced contraction of rat trachea; assay type: functional
How it was run: (§3)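 Contraction of isolated rat trachea evoked by carbachol, antagonist given at several doses. Four experiments per dose, reported as mean ± SEM. Schild regression analysis applied to the data.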

[7] = biological target: Muscarinic acetylcholine receptor M3 (Rattus norvegicus, UniProt P08483); test: as §2; assay type: functional; details: read-out: pA2 (converted); how it was run: as §3
[8] = biological target: T5, Muscarinic acetylcholine receptor M2 (Rattus norvegicus, UniProt P10980); test: Antagonist activity at M2 receptor assessed as inhibition of carbachol-induced bradycardia in rat atria; assay type: functional; details: read-out: pA2 (converted)
T5 sequence (P10980 whole entry): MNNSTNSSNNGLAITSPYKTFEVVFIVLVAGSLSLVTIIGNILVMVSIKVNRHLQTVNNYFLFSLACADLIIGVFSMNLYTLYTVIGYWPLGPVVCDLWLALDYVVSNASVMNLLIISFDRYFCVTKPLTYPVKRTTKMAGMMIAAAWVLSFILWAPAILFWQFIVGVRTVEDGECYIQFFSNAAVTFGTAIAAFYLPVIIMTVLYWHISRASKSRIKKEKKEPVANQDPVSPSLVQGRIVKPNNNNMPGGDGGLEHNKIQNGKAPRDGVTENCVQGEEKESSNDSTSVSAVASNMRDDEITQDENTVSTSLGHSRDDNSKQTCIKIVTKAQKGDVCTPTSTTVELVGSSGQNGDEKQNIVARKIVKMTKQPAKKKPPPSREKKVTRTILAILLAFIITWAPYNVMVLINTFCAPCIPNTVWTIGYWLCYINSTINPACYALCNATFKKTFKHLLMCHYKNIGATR
How it was run: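 Isolated rat right atria, bradycardia evoked by carbachol, antagonist given at several doses. Four experiments per dose, reported as mean ± SEM. Potency obtained by Schild regression analysis.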

Muscarinic acetylcholine receptor M3 (Rattus norvegicus, UniProt P08483), sequence (P08483 whole entry): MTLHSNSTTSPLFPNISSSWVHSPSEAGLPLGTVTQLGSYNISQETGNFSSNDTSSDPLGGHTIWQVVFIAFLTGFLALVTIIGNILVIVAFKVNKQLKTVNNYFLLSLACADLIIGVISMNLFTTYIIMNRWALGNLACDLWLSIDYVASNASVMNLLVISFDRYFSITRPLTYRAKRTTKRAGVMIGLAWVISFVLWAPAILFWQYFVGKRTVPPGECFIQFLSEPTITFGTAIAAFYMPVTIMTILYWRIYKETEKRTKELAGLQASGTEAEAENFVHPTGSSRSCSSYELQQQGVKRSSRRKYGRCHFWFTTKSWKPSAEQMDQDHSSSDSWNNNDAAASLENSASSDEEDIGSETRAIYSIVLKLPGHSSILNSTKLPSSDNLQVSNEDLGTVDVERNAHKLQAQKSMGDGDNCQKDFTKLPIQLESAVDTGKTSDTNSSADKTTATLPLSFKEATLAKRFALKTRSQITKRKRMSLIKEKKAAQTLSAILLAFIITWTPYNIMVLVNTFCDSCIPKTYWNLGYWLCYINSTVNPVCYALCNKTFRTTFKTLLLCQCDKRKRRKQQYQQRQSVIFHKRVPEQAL
Muscarinic acetylcholine receptor M3 (Rattus norvegicus), sequence (P08483 whole entry, looked up): as the sequence (P08483 whole entry) above

Ki [1] [nM] | Ki [2] [nM] | Ki [3] [nM] | Ki [4] [nM] | inhibition [5] [%] | Activity [6] | Kb [7] [nM] | Kb [8] [nM] | Structure (SMILES)
99 | > 2500 | > 1700 | > 5000 | 74 |  |  |  | O=C(NC[C@H]1CCCNC1)[C@H]1CCCN1C(=O)[C@@H]1CCCN1C(=O)CC(c1ccccc1)(c1ccccc1)c1ccccc1
0.39 | 93 | 53 | 2500 |  |  |  |  | O=C(NCC1CCNCC1)[C@H]1CCCN1C(=O)[C@@H]1C[C@@H](O)CN1C(=O)CC(c1ccc(Cl)cc1)(c1ccc(Cl)cc1)c1ccc(Cl)cc1
2.8 | 2000 | 150 | > 5100 |  |  |  |  | O=C(NCCC1CCNCC1)[C@H]1CCCN1C(=O)[C@@H]1C[C@@H](O)CN1C(=O)CC(c1ccccc1)(c1ccccc1)c1ccccc1
0.53 | 220 | 31 | 3100 |  |  |  |  | O=C(NCC1CCN(CC2CCC2)CC1)[C@H]1CCCN1C(=O)[C@@H]1C[C@@H](O)CN1C(=O)CC(c1ccc(F)cc1)(c1ccc(F)cc1)c1ccc(F)cc1
0.3 | 170 | 42 | 3500 |  | Dose-dependent effect | 0.224 | 204 | O=C(NCC1CCNCC1)[C@H]1CCCN1C(=O)[C@@H]1C[C@@H](O)CN1C(=O)CC(c1ccc(F)cc1)(c1ccc(F)cc1)c1ccc(F)cc1
1.2 | 260 | 24 | 950 |  |  |  |  | O=C(NCCC1CCNCC1)[C@H]1CCCN1C(=O)[C@@H]1C[C@@H](O)CN1C(=O)CC(c1ccc(Cl)cc1)(c1ccc(Cl)cc1)c1ccc(Cl)cc1
0.51 | 210 | 48 | 3200 |  |  |  |  | O=C(NCC1CCN(C2CCCC2)CC1)[C@H]1CCCN1C(=O)[C@@H]1C[C@@H](O)CN1C(=O)CC(c1ccc(F)cc1)(c1ccc(F)cc1)c1ccc(F)cc1
